In ChEMBL document CHEMBL4382268, “Glycyrrhetinic acid derivatives containing aminophosphonate ester species as multidrug resistance reversers that block the NF-κB pathway and cell proliferation” (Bioorg Med Chem Lett, 2018):

How the values were obtained:
HepG2 = assay: Antiproliferative activity against human HepG2 cells after 48 hrs by MTT assay; format: functional, cell-based; details: HepG2, 48 h
In short: (§1)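 MTT read-out of antiproliferative activity across cancer lines HepG-2, NCI-H460, MGC-803, A549 and MG-63 and normal liver line HL-7702. IC50 given as mean ± S.D. of three separate experiments, each run in triplicate.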

A549 = assay: Antiproliferative activity against human A549 cells after 48 hrs by MTT assay; format: functional, cell-based; details: A549, 48 h; in short: as §1
MG-63 = assay: Antiproliferative activity against human MG63 cells after 48 hrs by MTT assay; format: functional, cell-based; details: MG-63, 48 h; in short: as §1
[1] = Inhibition of TNF-alpha induced NF-kappaB activation in human A549 cells after 7 hrs by Bright-Glo luciferase reporter gene assay; format: cell-based
In short: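 A549 cells transiently cotransfected with an NF-κB-Luc reporter and stimulated with TNF-α. Luciferase read-out of inhibition gives IC50, the mean of at least three independent experiments each with triplicates.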

L02 = assay: Antiproliferative activity against human HL-7702 cells after 48 hrs by MTT assay; format: functional, cell-based; details: L02, 48 h; in short: as §1
NCI-H460 = assay: Antiproliferative activity against human NCI-H460 cells after 48 hrs by MTT assay; format: functional, cell-based; details: NCI-H460, 48 h; in short: as §1
MGC-803 = assay: Antiproliferative activity against human MGC803 cells after 48 hrs by MTT assay; format: functional, cell-based; details: MGC-803, 48 h; in short: as §1
SK-OV-3 = assay: Growth inhibition of cisplatin sensitive human SKOV3 cells after 48 hrs by MTT assay; format: functional, cell-based; details: SK-OV-3, 48 h
In short: (§2)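 MTT growth inhibition in the paired ovarian lines, cisplatin-sensitive SK-OV-3 and cisplatin-resistant SK-OV-3/CDDP. IC50 given as mean ± S.D. of three separate experiments, each in triplicate.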

[2] = Selectivity ratio of IC50 for cisplatin-resistant human SKOV3/DDP cells to IC50 for cisplatin sensitive human SKOV3 cells; format: functional
In short: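 IC50 determined in resistant SK-OV-3/CDDP cells divided by IC50 in parental SK-OV-3 cells. Each IC50 by MTT, three separate experiments each in triplicate.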

[3] = Growth inhibition of cisplatin-resistant human SKOV3/DDP cells after 48 hrs by MTT assay; format: functional; details: SK-OV-3, 48 h; in short: as §2
[4] = Homo sapiens, A549, 7 h, read-out: IC50

SMILES	IC50 (HepG2) [µM]	IC50 (A549) [µM]	IC50 [1, 4] [µM]	IC50 (NCI-H460) [µM]	IC50 (MGC-803) [µM]	IC50 (SK-OV-3) [µM]	IC50 ([1]; a549)	IC50 (MG-63) [µM]	IC50 (L02) [µM]	Ratio IC50 [2]	IC50 [3] [µM]
CCOP(=O)(OCC)C(Nc1ccc(CC(=O)NCCCCNC(=O)[C@@]2(C)CC[C@]3(C)CC[C@]4(C)C(=CC(=O)[C@@H]5[C@@]6(C)CC[C@H](OC(C)=O)C(C)(C)[C@@H]6CC[C@]54C)[C@@H]3C2)cc1)c1cccc(Br)c1 (stereo partly drawn)	48.2	39.6	27.1	47.6	41.8			> 50	> 50		
CCOP(=O)(OCC)C(Nc1ccc(CC(=O)NCCCCNC(=O)[C@@]2(C)CC[C@]3(C)CC[C@]4(C)C(=CC(=O)[C@@H]5[C@@]6(C)CC[C@H](OC(C)=O)C(C)(C)[C@@H]6CC[C@]54C)[C@@H]3C2)cc1)c1cccc(OC)c1 (stereo partly drawn)	35.3	27.2	23.4	27.4	32.9			36.6	> 50		
CCOP(=O)(OCC)C(Nc1ccc(CC(=O)NCCCNC(=O)[C@@]2(C)CC[C@]3(C)CC[C@]4(C)C(=CC(=O)[C@@H]5[C@@]6(C)CC[C@H](OC(C)=O)C(C)(C)[C@@H]6CC[C@]54C)[C@@H]3C2)cc1)c1ccc(OC)cc1 (stereo partly drawn)	19.3	19.3	5.03	18.8	18.2			19.1	> 50		
CCOP(=O)(OCC)C(Nc1ccc(CC(=O)NCCCCNC(=O)[C@@]2(C)CC[C@]3(C)CC[C@]4(C)C(=CC(=O)[C@@H]5[C@@]6(C)CC[C@H](OC(C)=O)C(C)(C)[C@@H]6CC[C@]54C)[C@@H]3C2)cc1)c1cccc(F)c1 (stereo partly drawn)	21.3	26.4	27.4	28.2	21			22.8	> 50		
CCOP(=O)(OCC)C(Nc1ccc(CC(=O)NCCCCNC(=O)[C@@]2(C)CC[C@]3(C)CC[C@]4(C)C(=CC(=O)[C@@H]5[C@@]6(C)CC[C@H](OC(C)=O)C(C)(C)[C@@H]6CC[C@]54C)[C@@H]3C2)cc1)c1ccccc1 (stereo partly drawn)	26.3	23.1	13.2	13.2	15.2			20.2	> 50		

The next lines start with results.

IC50 (HepG2) [µM]	IC50 (A549) [µM]	IC50 [1, 4] [µM]	IC50 (NCI-H460) [µM]	IC50 (MGC-803) [µM]	IC50 (SK-OV-3) [µM]	IC50 ([1]; a549)	SMILES	IC50 (MG-63) [µM]	IC50 (L02) [µM]	Ratio IC50 [2]	IC50 [3] [µM]
> 50	> 50	> 30	> 50	> 50			CCOP(=O)(OCC)C(Nc1ccc(CC(=O)NCCCCNC(=O)[C@@]2(C)CC[C@]3(C)CC[C@]4(C)C(=CC(=O)[C@@H]5[C@@]6(C)CC[C@H](O)C(C)(C)[C@@H]6CC[C@]54C)[C@@H]3C2)cc1)c1cccc(F)c1 (stereo partly drawn)	> 50	> 50		
15.3	15	3.01	14.9	16.3	10.1		CCOP(=O)(OCC)C(Nc1ccc(CC(=O)NCCCNC(=O)[C@@]2(C)CC[C@]3(C)CC[C@]4(C)C(=CC(=O)[C@@H]5[C@@]6(C)CC[C@H](OC(C)=O)C(C)(C)[C@@H]6CC[C@]54C)[C@@H]3C2)cc1)c1ccc(F)cc1 (stereo partly drawn)	13.7	> 50	1.32	13.4
> 50	> 50	> 30	> 50	> 50			CCOP(=O)(OCC)C(Nc1ccc(CC(=O)NCCCCNC(=O)[C@@]2(C)CC[C@]3(C)CC[C@]4(C)C(=CC(=O)[C@@H]5[C@@]6(C)CC[C@H](O)C(C)(C)[C@@H]6CC[C@]54C)[C@@H]3C2)cc1)c1cccc(Br)c1 (stereo partly drawn)	> 50	> 50		
> 50	> 50		> 50	45.2		Not Active	CCOP(=O)(OCC)C(Nc1ccc(CC(=O)NCCCNC(=O)[C@@]2(C)CC[C@]3(C)CC[C@]4(C)C(=CC(=O)[C@@H]5[C@@]6(C)CC[C@H](O)C(C)(C)[C@@H]6CC[C@]54C)[C@@H]3C2)cc1)c1cccc(OC)c1 (stereo partly drawn)	46.6	> 50		
31.6	30.3	22.1	23.2	21			CCOP(=O)(OCC)C(Nc1ccc(CC(=O)NCCCNC(=O)[C@@]2(C)CC[C@]3(C)CC[C@]4(C)C(=CC(=O)[C@@H]5[C@@]6(C)CC[C@H](OC(C)=O)C(C)(C)[C@@H]6CC[C@]54C)[C@@H]3C2)cc1)c1ccccc1 (stereo partly drawn)	25.3	> 50		
44.5	36.1	> 30	37.6	> 50	45.6		CC1(C)[C@@H](O)CC[C@]2(C)[C@H]3C(=O)C=C4[C@@H]5C[C@@](C)(C(=O)O)CC[C@]5(C)CC[C@@]4(C)[C@]3(C)CC[C@@H]12 [ENOXOLONE]	> 50	> 50	1.08	49.4
